How the values were obtained:
[1] = target: T1, Amine oxidase [flavin-containing] B (Homo sapiens, UniProt P27338); test: Inhibition of human recombinant MAO-B expressed in baculovirus infected BTI-TN-5B1-4 insect cells using benzylamine as substrate preincubated for 1 hr followed by substrate addition and measured after 30 mins by resazurin dye-based fluorescence assay; format: cell-based
T1 sequence (P27338 whole entry): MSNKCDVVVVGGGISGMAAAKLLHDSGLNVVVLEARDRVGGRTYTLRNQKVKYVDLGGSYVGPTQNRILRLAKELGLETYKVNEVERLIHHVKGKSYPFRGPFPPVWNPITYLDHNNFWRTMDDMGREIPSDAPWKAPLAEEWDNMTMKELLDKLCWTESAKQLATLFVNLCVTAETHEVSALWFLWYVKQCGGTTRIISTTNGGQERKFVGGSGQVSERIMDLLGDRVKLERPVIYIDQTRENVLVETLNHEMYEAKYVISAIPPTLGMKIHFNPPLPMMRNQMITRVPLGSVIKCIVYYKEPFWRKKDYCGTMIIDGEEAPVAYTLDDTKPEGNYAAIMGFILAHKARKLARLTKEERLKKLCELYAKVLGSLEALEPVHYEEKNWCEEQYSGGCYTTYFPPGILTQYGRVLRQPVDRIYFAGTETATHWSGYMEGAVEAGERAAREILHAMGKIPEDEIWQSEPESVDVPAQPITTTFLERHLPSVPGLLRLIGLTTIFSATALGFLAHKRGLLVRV

[2] = target: T2, Amine oxidase [flavin-containing] A (Homo sapiens, UniProt P21397); test: Inhibition of human recombinant MAO-A expressed in baculovirus infected BTI-TN-5B1-4 insect cells using tyramine as substrate preincubated for 1 hr followed by substrate addition and measured after 30 mins by resazurin dye-based fluorescence assay
T2 sequence (P21397 whole entry): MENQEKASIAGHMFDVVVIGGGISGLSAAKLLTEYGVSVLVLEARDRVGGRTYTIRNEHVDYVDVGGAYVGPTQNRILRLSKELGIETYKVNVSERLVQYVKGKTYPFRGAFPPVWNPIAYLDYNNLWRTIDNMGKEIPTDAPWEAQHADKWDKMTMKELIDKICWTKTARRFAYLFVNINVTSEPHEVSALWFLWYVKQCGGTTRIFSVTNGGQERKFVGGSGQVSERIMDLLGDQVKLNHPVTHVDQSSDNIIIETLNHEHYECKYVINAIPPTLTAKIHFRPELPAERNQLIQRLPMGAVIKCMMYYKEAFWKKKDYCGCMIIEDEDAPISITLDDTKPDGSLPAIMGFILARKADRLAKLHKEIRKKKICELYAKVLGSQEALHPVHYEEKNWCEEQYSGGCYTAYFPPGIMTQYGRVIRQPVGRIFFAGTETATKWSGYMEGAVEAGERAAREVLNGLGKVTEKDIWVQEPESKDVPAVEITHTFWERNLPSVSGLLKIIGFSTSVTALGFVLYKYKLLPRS

Mus musculus [3] = test: Acute toxicity in C57BL/6 mouse assessed as abnormal clinical signs at […], po administered as single dose measured after 24 hrs post-injection; format: organism-based; settings: in vivo
[4] = Efflux ratio of apparent permeability in MDCK-WT cells at 10 uM after 1 hr in absence of P-gp inhibitor verapamil by UPLC-MS/MS analysis; settings: dog
[5] = Cmax in C57BL/6 mouse brain at 22 mg/kg, iv administered as single dose measured 24 hrs by UPLC-MS/MS analysis; format: ADME, organism-based; parameters: dose 22 mg/kg, route intravenous
Outline: (§1)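 21 animals dosed at 0 min, 3 sacrificed at each of 0, 5, 15, 30 min, 1, 4 and 24 h. Plasma was extracted by protein precipitation with phospholipid removal. Brain was weighed, bead-homogenised in 50 mM ammonium formate and extracted in acidified organic solvent. Quantified by UPLC-MS/MS (MRM). Brain ng/g taken as ng/mL. Parameters came from noncompartmental analysis. Kp = AUClast brain/plasma.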

[6] = Cmax in C57BL/6 mouse plasma at 22 mg/kg, iv administered as single dose measured 24 hrs by UPLC-MS/MS analysis; format: ADME, organism-based; parameters: dose 22 mg/kg, route intravenous; outline: as §1
[7] = Apparent half-life of the terminal disposition phase in C57BL/6 mouse plasma at 22 mg/kg, iv administered as single dose measured 24 hrs by UPLC-MS/MS analysis; format: ADME, organism-based; settings: read-out: t1/2 lambda z (converted); outline: as §1
P-gp (MDR1) = test: Efflux ratio of apparent permeability in MDCK2-MDR1 cells at 10 uM after 1 hr in absence of P-gp inhibitor verapamil by UPLC-MS/MS analysis; format: ADME, cell-based, Canis lupus familiaris; settings: dog, MDCK-MDR1
Outline: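 MDCK-WT (MEM-α/10% FBS) or MDCK-MDR1 II (DMEM/10% FBS) cells were grown 3 days on 12-well transwells. Integrity was checked by TEER and 100 μM Lucifer yellow. Cells were washed in HBSS/10 mM HEPES. Compound at 10 μM was added apically or basally, in triplicate, ±100 μM verapamil. Receiver sampled at 1 h by UPLC-MS/MS. Efflux ratio = Papp B→A / Papp A→B.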

[8] = Metabolic stability in human liver microsomes assessed as parent compound remaining at 1 uM after 60 mins by UPLC-MS/MS analysis; format: ADME, microsome; settings: liver microsomes, read-out: Stability
Outline: (§2)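 Compound at 1 μM with 0.5 mg/mL mouse or human liver microsomes in 100 mM potassium phosphate pH 7.4, 3.3 mM MgCl2, 1 mM NADPH, at 37 °C. Started with NADPH; minus-NADPH control run. Stopped at 0, 5, 15, 30, 45 and 60 min with acetonitrile/formic acid plus internal standard. Parent remaining by UPLC-MS/MS, in triplicate.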

Mus musculus [9] = test: Acute toxicity in C57BL/6 mouse assessed as abnormal clinical signs at […], iv administered as single dose measured after 24 hrs post-injection; format: organism-based; settings: in vivo
[10] = Tmax in C57BL/6 mouse brain at 22 mg/kg, iv administered as single dose measured 24 hrs by UPLC-MS/MS analysis; format: ADME, organism-based
Outline: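 Brains weighed, portion bead-homogenised in 50 mM ammonium formate, extracted in acidified organic solvent, quantified by UPLC-MS/MS. ng/g taken as ng/mL. Tmax from noncompartmental analysis.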

[11] = Metabolic stability in mouse liver microsomes assessed as parent compound remaining at 1 uM after 60 mins in presence of NADPH by UPLC-MS/MS analysis; format: ADME, microsome; settings: read-out: Stability; outline: as §2
[12] = Metabolic stability in mouse plasma assessed as parent compound remaining at 5 uM after 4 hrs by UPLC-MS/MS analysis; format: ADME, cell-free; settings: read-out: Stability
Outline: (§3)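 Compound at 5 μM was incubated in mouse or human plasma at 37 °C with shaking. Sampled at 0, 5, 15, 30, 60, 120 and 240 min and stopped with ice-cold acetonitrile/0.1% formic acid containing internal standard. Supernatants analysed by UPLC-MS/MS for parent remaining. Run in triplicate.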

[13] = Ratio of AUClast in brain to plasma in C57BL/6 mouse at 22 mg/kg, iv administered as single dose measured 24 hrs by UPLC-MS/MS analysis; format: ADME, organism-based; outline: as §1
[14] = AUClast in C57BL/6 mouse brain at 22 mg/kg, iv administered as single dose measured 24 hrs by UPLC-MS/MS analysis; format: ADME, organism-based; parameters: dose 22 mg/kg, route intravenous, time 0 - last; outline: as §1
[15] = AUClast in C57BL/6 mouse plasma at 22 mg/kg, iv administered as single dose measured 24 hrs by UPLC-MS/MS analysis; format: ADME, organism-based; parameters: dose 22 mg/kg, time 0 - last, route intravenous; outline: as §1
[16] = Metabolic stability in cryopreserved mouse hepatocytes assessed as parent compound remaining at 1 uM after 60 mins by UPLC-MS/MS analysis; format: ADME, cell-based, Hepatocyte; settings: read-out: Stability
[17] = Metabolic stability in human plasma assessed as parent compound remaining at 5 uM after 4 hrs by UPLC-MS/MS analysis; format: ADME, cell-free; settings: read-out: Stability; outline: as §3
Mus musculus [18] = test: Acute toxicity in C57BL/6 mouse assessed as abnormal clinical signs at […], sc administered as single dose measured after 24 hrs post-injection; format: organism-based; settings: in vivo
[19] = Tmax in C57BL/6 mouse plasma at 22 mg/kg, iv administered as single dose measured 24 hrs by UPLC-MS/MS analysis; format: ADME, organism-based
Outline: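 Plasma cleaned by protein precipitation with phospholipid removal, then UPLC-MS/MS in MRM mode. Tmax obtained by noncompartmental analysis.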

## C[C@H](Cc1ccc(OCc2cccc([N+](=O)[O-])c2)cc1)N(C)CC(=O)O
[1]
  IC50: 4.37 µM
[2]
  IC50: > 50 µM

## C[C@H](Cc1ccc(OCc2ccccn2)cc1)N(C)CC(=O)O
[2]
  IC50: > 50 µM

## CN(CC(=O)O)[C@H](CC#N)Cc1ccc(OCc2ccccc2)cc1
[1]
  IC50: 0.532 µM
[2]
  IC50: > 50 µM

## C[C@H](Cc1ccc(OCc2ccc3ccccc3c2)cc1)N(C)CC(=O)O
[1]
  IC50: 14.2 µM

## C[C@H](Cc1ccc(OCc2ccc(C#N)cc2)cc1)N(C)CC(=O)O
[1]
  IC50: 3.75 µM
[2]
  IC50: > 50 µM

## COC(=O)[C@H](Cc1ccc(OCc2cccc(Cl)c2)cc1)N(C)CC(=O)O
[1]
  IC50: 1.26 µM
[2]
  IC50: > 50 µM

## C[C@H](Cc1ccc(OCc2ccc(Cl)cc2)cc1)N(C)CC(=O)O
[1]
  IC50: 0.864 µM
[2]
  IC50: 217 µM

## C[C@H](Cc1ccc(OCc2cccnc2)cc1)N(C)CC(=O)O
[1]
  IC50: > 50 µM
[2]
  IC50: > 50 µM

## CN(CC(=O)O)[C@H](COCc1ccccc1)Cc1ccc(OCc2ccccc2)cc1
[1]
  IC50: 8 µM
[2]
  IC50: > 50 µM

## C[C@H](Cc1ccc(OCc2ccc(Cl)c(Cl)c2)cc1)N(C)CC(=O)O
Mus musculus [3]
  Activity: Non-Toxic
[4]
  efflux ratio at 1 h, 10 µM: 1.45
[5]
  Cmax: 455 ng/mL
[1]
  IC50: 0.218 µM
[6]
  Cmax: 16200 ng/mL
[7]
  half-life: 3.97 h
P-gp (MDR1)
  efflux ratio at 1 h, 10 µM: 3.07
[8]
  remaining at 1 h, 1 µM: ≥ 90%
Mus musculus [9]
  Activity: Non-Toxic
[10]
  Tmax: 4 h
[2]
  IC50: 41.4 µM
[11]
  remaining at 1 h, 1 µM: 89.5%
[12]
  remaining at 4 h, 5 µM: ≥ 75%
[13]
  Kp at 24 h: 0.09
[14]
  AUC(0-t) at 24 h: 7450 ng·h/mL
[15]
  AUC(0-t) at 24 h: 82000 ng·h/mL
[16]
  remaining at 1 h, 1 µM: ≥ 90%
[17]
  remaining at 4 h, 5 µM: ≥ 75%
Mus musculus [18]
  Activity: Non-Toxic
[19]
  Tmax: 5 min

## COc1cccc(COc2ccc(C[C@@H](C)N(C)CC(=O)O)cc2)c1
[1]
  IC50: 2.11 µM

## O=C(O)COCCN1CCN(C(c2ccccc2)c2ccc(Cl)cc2)CC1 (centres undefined) [CETIRIZINE]
[4]
  efflux ratio at 1 h, 10 µM: 3
P-gp (MDR1)
  efflux ratio at 1 h, 10 µM: 4.12

— ChEMBL document CHEMBL4229446, “Development of Novel Monoamine Oxidase-B (MAO-B) Inhibitors with Reduced Blood-Brain Barrier Permeability for the Potential Management of Noncentral Nervous System (CNS) Diseases” (J Med Chem, 2018)
